Experimental findings from ChEMBL document CHEMBL4130517, “Discovery of a Tetrahydrobenzisoxazole Series of γ-Secretase Modulators” (ACS Med Chem Lett, 2017) are described below.

Molecules are shown by their SMILES. Activity calls are given as the source filed them. The calls are words filed in the database; no cut-off is given here.

Series [1] has as its target Gamma-secretase. The series can be described thus: Modulation of gamma-secretase (unknown origin) expressed in HEK293 cells harboring SCP99-Lon mutation assessed as reduction in Abeta42 production after 5 hrs by sandwich immunoassay. It is filed as cell-based, Homo sapiens. A digest of the protocol: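 HEK293 cells incubated 5 h with a range of GSM concentrations. Aβ42 in conditioned medium quantified by MSD sandwich electrochemiluminescence immunoassay, using TAG-G2-11 and biotin-4G8 antibodies.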

Series [2] has as its target T1, Gamma-secretase (Homo sapiens) (UniProt Q96BI3+Q9NZ42+Q8WW43+P49768+Q92542+P49810). The series can be described thus: Modulation of gamma-secretase (unknown origin) expressed in HEK293 cells harboring SCP99-Lon mutation assessed as ratio of total amyloid beta to amyloid beta 42 level after 5 hrs by sandwich immunoassay. In kind it is cell-based. Put shortly:
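HEK293 cells exposed 5 h to varied GSM concentrations. Conditioned medium assayed by MSD sandwich electrochemiluminescence immunoassay: Aβ42 with TAG-G2-11/biotin-4G8, total Aβ with TAG-W02/biotin-4G8. Ratio formed from total Aβ and Aβ42.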

Series [3] can be described thus: Drug uptake in brain of Sprague-Dawley rat at 30 mg/kg, po after 3 hrs by LC-MS/MS analysis. The settings on record: read-out: Drug uptake. In kind it is ADME, organism-based. Put shortly: (§1)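 Rats given a single oral dose of 30 mg/kg. Plasma and brain collected 3 h post-dose and drug concentration measured; n = 3.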
In series [4] the test system is P-gp. The experiment in a line: Substrate activity at P-gp (unknown origin) assessed as efflux ratio of permeability across basolateral to apical over apical to basolateral side. In kind it is ADME. To be noted: human, not told.
Series [5] has as its system P-gp. The series can be described thus: Substrate activity at P-gp (unknown origin) assessed as permeability across basolateral to apical side. It is filed as ADME. To be noted: human, not told; read-out: permeability.
The nature of series [6]: Drug uptake in plasma of Sprague-Dawley rat at 30 mg/kg, po after 3 hrs by LC-MS/MS analysis. It is filed as ADME, organism-based. Put shortly: as §1
Series [7] relates to P-gp. The experiment in a line: Substrate activity at P-gp (unknown origin) assessed as permeability across apical to basolateral side. It is filed as ADME. The settings on record: human, not told; read-out: permeability.
Series [8] in a line: Dissociation constant, pKa of the compound. In kind it is physicochemical.
The test system of series [9] is Rattus norvegicus. The series can be described thus: Reduction in amyloid beta 42 level in Sprague-Dawley rat cerebrospinal fluid at 30 mg/kg, po administered as single dose after 3 hrs by sandwich immunoassay relative to control. On the set-up: scale not given: the % may be the effect or the level left. In kind it is functional. Put shortly: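 Non-transgenic rats received a single oral 30 mg/kg dose or vehicle. CSF sampled 3 h later and Aβ42 compared against vehicle-treated animals; n = 5.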

The target of series [10] is T1, Gamma-secretase (Homo sapiens). The experiment in a line: Modulation of gamma-secretase (unknown origin) expressed in HEK293 cells harboring SCP99-Lon mutation assessed as reduction in amyloid beta 42 level at 10 uM by surface enhanced laser desorption/ionization mass spectrometry. It is filed as cell-based.
Series [11] shares this target. The experiment in a line: Modulation of gamma-secretase (unknown origin) expressed in HEK293 cells harboring SCP99-Lon mutation assessed as increase in amyloid beta 37 level at 10 uM by surface enhanced laser desorption/ionization mass spectrometry. In kind it is cell-based.
For series [12] the target is unchanged. The experiment in a line: Modulation of gamma-secretase (unknown origin) expressed in HEK293 cells harboring SCP99-Lon mutation assessed as reduction in amyloid beta 40 level at 10 uM by surface enhanced laser desorption/ionization mass spectrometry. It is filed as cell-based.
For series [13] the target is unchanged. The series can be described thus: Modulation of gamma-secretase (unknown origin) expressed in HEK293 cells harboring SCP99-Lon mutation assessed as increase in amyloid beta 38 level at 10 uM by surface enhanced laser desorption/ionization mass spectrometry. In kind it is cell-based.

As usually defined, the IC50 is the concentration that gives 50% inhibition. With `COc1cc(-c2noc3c2CCCC3NCc2cc(F)cc(F)c2)ccc1-n1cnc(C)c1` (stereo in doubt; 14d) [listing 1 of 2 here], the IC50 in series [1] amounted to 640 nM.
As to `COc1cc(-c2noc3c2CCCC3c2cc(F)cc(F)c2)ccc1-n1cnc(C)c1` (stereo not given), the Ratio in series [2] came to 178. In addition, the IC50 in series [1] was 110 nM.
In general, efflux ratio refers to the permeability from basolateral to apical divided by that in the opposite direction, in the common usage. With `COc1cc(-c2noc3c2CCCC3NCc2cc(F)cc(F)c2)ccc1-n1cnc(C)c1` (stereo in doubt; 14c) [listing 1 of 2 here], the concentration at 3 h amounted to 2.19 µM in series [3] and 6.01 µM in [6]. Also, the efflux ratio in series [4] came out at 6.8. The Papp B→A in series [5] came out at 46.2 ×10⁻⁶ cm/s. For the same molecule, the Papp A→B in series [7] was determined as 6.8 ×10⁻⁶ cm/s. Besides, in [1], the IC50 turned out to be 29 nM.
For orientation: pKa means the negative logarithm of the acid dissociation constant. In the case of `COc1cc(-c2noc3c2CCCC3NCC(F)(F)F)ccc1-n1cnc(C)c1` (stereo not given), the Ratio in [2] was 43. For the same molecule, in [8], the pKa is 5.42. Besides, the IC50 in series [1] came out at 460 nM.
With `COc1cc(-c2noc3c2CCCC3N(C)Cc2ccc(F)cc2)ccc1-n1cnc(C)c1` (stereo not given), the Ratio in series [2] stood at 79. For the same molecule, in [1], the IC50 is 250 nM.
`COc1cc(-c2noc3c2CCCC3Nc2ccc(F)cc2)ccc1-n1cnc(C)c1` (stereo in doubt; 14a) [listing 1 of 2 here]: the values for the concentration at 3 h in series [3] and in series [6] were 14.3 µM and 10.4 µM, respectively. The efflux ratio in series [4] is 1.6. Also, in series [5], the Papp B→A came out at 60 ×10⁻⁶ cm/s. This molecule also yielded a pKa in series [8] of 5.33. For the same molecule, in [7], the Papp A→B came to 37.6 ×10⁻⁶ cm/s. Further, the IC50 in [1] was found to be 39 nM. In series [9], this molecule gave an Activity of 58%.
In the case of `COc1cc(-c2noc3c2CCCC3Nc2ccc(F)cc2)ccc1-n1cnc(C)c1` (stereo in doubt; 14a) [listing 2 of 2 here], the outcome in series [10], in series [11], in series [12] and in series [13] was Active. In series [2], the Ratio was determined as 499.
`COc1cc(-c2noc3c2CCCC3(O)Cc2cc(F)cc(F)c2)ccc1-n1cnc(C)c1` (stereo not given): the Ratio in [2] amounted to 102. For the same molecule, the IC50 in series [1] was found to be 150 nM.
As for `COc1cc(-c2noc3c2CCCC3NCc2cc(F)cc(F)c2)ccc1-n1cnc(C)c1` (stereo in doubt; 14c) [listing 2 of 2 here], the outcome in [10], in series [11], in series [12] and in series [13] was Active. Further, the Ratio in series [2] is 575.
With `COc1cc(-c2noc3c2CCCC3(O)c2cc(F)cc(F)c2)ccc1-n1cnc(C)c1` (stereo not given), the Ratio in [2] was 105. For the same molecule, the IC50 in series [1] is 190 nM.
As to `COc1cc(-c2noc3c2CCCC3NCc2ccc(F)cc2)ccc1-n1cnc(C)c1` (stereo not given), the result in [10], in [11], in series [12] and in series [13] was Active. Also, in series [2], the Ratio is 32. In series [8], this molecule displayed a pKa of 7.08. Moreover, the IC50 in series [1] stood at 130 nM.
With `COc1cc(-c2noc3c2CCCC3NC2CCCCC2)ccc1-n1cnc(C)c1` (stereo not given), the Ratio in series [2] came to 64. The molecule also displayed a pKa in [8] of 8.42. In series [1], the IC50 was found to be 310 nM.
Regarding `COc1cc(-c2noc3c2CCCC3Nc2ccc(F)cc2)ccc1-n1cnc(C)c1` (stereo in doubt; 14b) [listing 1 of 2 here], in [2], the Ratio was 86.
Take `COc1cc(-c2noc3c2CCCC3Nc2ccc(F)cc2)ccc1-n1cnc(C)c1` (stereo in doubt; 14b) [listing 2 of 2 here]: the IC50 in series [1] is 230 nM.
For `COc1cc(-c2noc3c2CCCC3OCc2cc(F)cc(F)c2)ccc1-n1cnc(C)c1` (stereo not given), in [2], the Ratio stood at 39. Further, the IC50 in series [1] is 510 nM.
With `COc1cc(-c2noc3c2CCCC3N[C@H](C)c2ccc(F)cc2)ccc1-n1cnc(C)c1` (stereo not given in full), the Ratio in series [2] was found to be 77. For the same molecule, the IC50 in series [1] worked out at 260 nM.
`COc1cc(-c2noc3c2CCCC3NCc2cc(F)cc(F)c2)ccc1-n1cnc(C)c1` (stereo in doubt; 14d) [listing 2 of 2 here]: the Ratio in series [2] amounted to 28.
`COc1cc(-c2noc3c2CCCC3Oc2ccc(F)cc2)ccc1-n1cnc(C)c1` (stereo not given): the Ratio in [2] is 68. The IC50 in series [1] came out at 290 nM.
Consider `COc1cc(-c2noc3c2CCCC3Oc2cc(F)cc(F)c2)ccc1-n1cnc(C)c1` (stereo not given), for which the Ratio in series [2] was 98. The IC50 in [1] turned out to be 200 nM.
On to `CNC1CCCc2c(-c3ccc(-n4cnc(C)c4)c(OC)c3)noc21` (stereo not given), for which the Ratio in series [2] came out at 2. Moreover, in series [8], the pKa came to 8.1. Besides, the IC50 in [1] came out at 12000 nM.
